# Assay outcomes: PubChem BioAssay, several laboratories
# HCT116 PTEN-null: growth suppression of PTEN-null HCT116, primary screen, cell-based, CellTiter-Glo; HCT116 PTEN-null viability, 60 h; hits give low values; viability, % at 10 µM; 140,000 compounds, 1.2% hits;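 active = viability at or below a set limit, 4 SD under the median of all tested compounds, cut at about 3.7% in these data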;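 also: PTEN knockout HCT116 line with beta catenin targeted HCT116 as companion control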
# Dynein transport: inhibitors of GR-EGFP nuclear translocation, primary screen, dynein cargo transport inhibitor project, imaging, high-content, 3617.4 mouse cells | test concentration mostly 20 µM; stimulated with dexamethasone, 1 µM; hits give low values | z-score, hits read low | 220,000 compounds, 0.47% hits | AID 1381, 2008;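 active = plate z-score of nuclear minus cytoplasmic receptor signal below a set negative limit, without overly bright fluorescence or cell loss, cut at about -3.5 in these data, passing the limit was not always enough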;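 also: z-score of nuclear minus cytoplasmic ring GR-EGFP intensity difference per well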
#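 medium = tetracycline-free induction medium containing charcoal-stripped FBS | also added = 1.0 µM final dexamethasone stimulus | schedule = 48 h induction, 1 h compound, 30 min dex at 37 °C | technique = fixed, Hoechst-stained cells imaged at 10x for EGFP | measure = GR-EGFP nuclear translocation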
# bCat KO growth: primary screen for growth suppressors in beta-catenin knockout HCT116 cells (colon tumor, human). HCT116 beta-catenin knockout viability, CellTiter-Glo, 60 h; hits give low values. 140,000 compounds, 1.5% hits. AID 818, 2007. viability, % at 10 µM;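 active = viability at or under a set limit, the compound median less 4 SD, cut at about 6% in these data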;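 also: 0% = Hyamine 1622 control at 20 µM and 100% = untreated cell control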
# L major viab: Leishmania major promastigote growth inhibition, primary screen. Leishmania major promastigotes, resazurin fluorescence viability. inhibition, % at 10 µM. 200,000 compounds, 9% hits. AID 1063, 2008; in the data active = inhibition above about 50%;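 also: promastigotes grown with compound for 44 hours at 28 °C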
# Autophagy mod: autophagy modulators in MEF cells, primary screen, imaging, high-content, MEF GFP-LC3 | AID 463193, 2010 | calls only at 10 µM (by protocol) | MEF GFP-LC3 puncta imaging; test concentration mostly 10 µM | 190,000 compounds, 0.98% hits;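 active = percentage of spot-positive cells more than 3 SD above its plate mean, without a fluorescence outlier flag or 80% toxicity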;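 also: spot-positive cell cutoff set from DMSO-treated cells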
# * marks the source's active call; other numbers are inactive results; i = inactive; . = not tested or not shown; + = active, no number. Rows were chosen to be rich in hits. Some 9.2% of all compounds tested hit in one or more screens of this group.
SMILES,HCT116 PTEN-null,Dynein transport,bCat KO growth,L major viab,Autophagy mod
COc1ccc2[nH]c(=O)c(CN(C(=O)c3ccco3)C3CCCCC3)cc2c1,77,-1.1,73,94*,i
CC1CN(c2ccc(S(=O)(=O)N3CCCC3)cn2)CC(C)O1 (stereo not given),.,-0.78,.,.,.
CCOc1ccc(NC(=S)N/N=C(\C)Cc2ccc(OC)cc2)cc1,90,0.22,92,62*,i
COc1cc(C(=O)O)cc(NC(=O)c2cccs2)c1OC,98,-0.54,90,26,i
Cc1cc(NC(=O)NN2CCOCC2)nn1-c1c(Cl)cc(Cl)cc1Cl,.,0.91,.,.,.
COc1ccc(OCCCn2cc(/C=C3/C(=N)N4C=C(C)SC4=NC3=O)c3ccccc32)cc1,42,-0.37,43,87*,+
Cc1ccc(C(=O)CC2C(=O)N(c3ccccc3)C(=S)N2c2ccccc2)cc1 (stereo not given),84,-0.037,82,59*,i
CC(C)N1CCN(Cc2cnc(-c3ccccc3)s2)CC1CCO (stereo not given),.,0.22,.,.,.
CNC(=O)COC(=O)/C=C/c1cccc(F)c1,.,-0.45,.,-5,i
Oc1cccc2c(NC(=S)Nc3ccc(SC(F)F)cc3)cccc12,60,-0.83,67,-3,i
O=S(=O)(c1ccccc1)N1CCN(Cc2ccccc2C(F)(F)F)CC1,95,-0.97,98,92*,i
C=CCOc1ccc(/C=N/NC(=O)CN(c2cc(Cl)ccc2OC)S(=O)(=O)c2ccc(C)c([N+](=O)[O-])c2)cc1,78,-0.08,87,97*,i
Cc1cc(N/C=C/C(=O)c2cccc3ccccc23)no1,73,-0.59,75,0,i
CC1C=CCC2C(=O)N(c3cc(Cl)ccc3O)C(=O)C12 (stereo not given),.,-0.5,.,-5,i
O=C(c1cnn2c(C(F)(F)F)cc(-c3ccccc3)nc12)N1CCCCC1c1cccnc1 (stereo not given),.,0.37,.,52*,i
COc1cccc(NC(=O)CN(c2ccc(C)cc2)S(=O)(=O)c2c(C)nn(C)c2C)c1,85,-0.33,88,39,i
O=C(NC(=S)N1CCCCC1)c1cccs1,94,-0.22,91,55*,i
CN1CCN(c2ncnc3c2[nH]c2ccc(F)cc23)CC1,84,0.77,83,13,i
COCCNCCOCCOc1ccc(Cl)c(C)c1,92,-0.46,88,100*,i
Cc1ccc(Nc2nnc(SCC(=O)Nc3ncc(S(=O)(=O)c4ccc([N+](=O)[O-])cc4)s3)s2)cc1,69,0.45,82,55*,i
C/C(=N\NC(=O)c1c[nH]c2ccccc12)c1ccccn1,.,1.1,.,100*,i
Cc1ccc2nc(-c3ccncc3)c(NC3CCCCC3)n2c1,.,-0.55,.,65*,i
O=C1Nc2ccccc2/C1=C/c1cccnc1,.,-0.35,.,78*,i
CN(C)CCCNC(=O)/C(=C\c1ccc(-c2ccc(Br)cc2)o1)NC(=O)c1ccccc1,1.8*,0.83,1.8*,100*,i
Cn1c(N)c(C(=O)COC(=O)[C@H](Cc2ccccc2)N2C(=O)c3ccccc3C2=O)c(=O)n(C)c1=O,83,0.88,91,22,i
SMILES,HCT116 PTEN-null,Dynein transport,bCat KO growth,L major viab,Autophagy mod
Cc1ccc(C(O)CN2C3=NCCN3c3ccccc32)cc1 (stereo not given),70,-0.42,67,96*,i
CCCn1c(-c2ccc[nH]c2=O)nc2cc(C)c(C)cc21,.,-0.43,.,-3,i
CC1CCN(CCCCOc2cccc(Br)c2)CC1,83,-0.82,70,95*,i
O=C(CN1CCN(S(=O)(=O)c2ccc3ccccc3c2)CC1)Nc1ccc2c(c1)CCC2,62,-0.79,70,89*,i
O=C(COC(=O)c1cccnc1Cl)NCc1ccco1,.,0.84,.,-8,i
CCc1ccc(N(C(=O)c2ccco2)C(C(=O)NC2CCCC2)c2ccco2)cc1 (stereo not given),84,0.042,83,18,i
O=C(CSCc1ccccc1)N/N=C/c1ccccc1OCc1ccccc1,103,0.1,94,0,i
CCN(c1ccccc1)S(=O)(=O)c1ccc(C(=O)Nc2nnc(COC)o2)cc1,39,-0.19,35,3,i
CCc1ccc2c(c1)C(c1ccc([N+](=O)[O-])cc1)=NNC(c1ccc(Br)cc1)=N2,19,-0.81,27,10,i
COc1ccc(/C=N/N(C)c2cc(=O)n(C)c(=O)[nH]2)cc1OC,.,2.3,.,-1,i
O=c1c2ccccc2nc2c3ccccc3c(NCCO)nn12,.,0.76,.,20,i
COc1ccc(SCC(=O)Nc2ccc(N3CCN(C)CC3)c(F)c2)cc1,.,-0.49,.,94*,i
Cc1ccc2nc(-c3ccc(SCC(=O)Nc4nc(C)cs4)nc3)[nH]c2c1,93,-0.013,95,53*,i
N/C(CS(=O)(=O)c1ccc(F)cc1)=N\O,.,-0.28,.,.,.
Cc1ccccc1-c1nc(CN2CCC(C(=O)NCCC3=CCCCC3)CC2)c(C)o1,2.4*,-0.22,2.4*,26,i
Brc1ccc(-n2cccc2/C=N/n2cnnc2)cc1,98,0.41,87,-1,i
CN=C(Nc1cccc(Cl)c1)SC1CC(=O)N(c2ccc(OC)cc2)C1=O (stereo not given),.,1.6,.,44,i
O=C(N/N=C/c1ccc([N+](=O)[O-])cc1)c1ccc(COc2ccccc2-c2ccccc2)cc1,.,0.58,.,90*,i
N#C/C(=C(/O)c1ccc([N+](=O)[O-])o1)c1nc2ccccc2[nH]1,.,-0.59,.,.,.
Cc1ccc2[nH]c3c(c2c1)CN(C(=O)CN1CCSCC1)CC3,89,-0.91,88,-3,i
CCCCN(C)C1CCN(C(=S)Nc2ccc(OC)cc2)CC1,.,0.51,.,40,i
C1CCN(c2nc(N3CCCC3)nc(N3CCNCC3)n2)C1,51,0.21,62,100*,i
